SMILES strings stand for the structures. Some results are limits rather than exact numbers.

One data set concerns rhinovirus B14. Kind of data set: Antiviral activity against Human rhinovirus B14 infected in human H1HeLa cells assessed as protection against virus induced cytopathic effect after 3 days by MTT assay. The data set is classed as functional, cell-based. The settings on record: Rhinovirus B, H1-HeLa, 72 h. In general terms: Protection from cytopathic effect is a common read-out in antiviral testing.
As usually defined, the EC50 is the concentration giving half of the maximal effect. Take `CCOC(=O)c1sc2cc(OC)ccc2c1C`: the EC50 was over 100 µM.
Consider `COc1ccc(OCc2ccc(COc3c(Cl)cccc3Cl)cc2)c(Cl)c1`, for which the EC50 was over 100 µM.
Same read-out and setting: as for `CNC(=O)c1cc(Oc2ccc3c(C)c(C(=O)N(C)C)sc3c2)ccn1`, the figure is over 42.5 µM.
The same measure, in the same setting: then `CNC(=O)c1cc(Oc2ccc3c(C)c(C(=O)O)sc3c2)ccn1`, with over 100 µM.
Turning to `CCOC(=O)c1sc2cc(O)ccc2c1C`, the EC50 is over 82 µM.
Still for that read-out and setting: then `CCOC(=O)c1sc2cc(Oc3ccnc(C(=O)OC)c3)ccc2c1C`, with over 24.9 µM; and `CNC(=O)c1cc(Oc2ccc3c(C)c(C(=O)OC(C)C)[nH]c3c2)ccn1`, with over 14.6 µM; and `CNC(=O)c1cc(Oc2ccc3ccc(C(=O)Oc4ccccc4)cc3c2)ccn1`, with over 100 µM.
Turning to `CCC(C)OC(=O)c1ccc2ccc(Oc3ccnc(C(=O)NC)c3)cc2c1` (stereo not drawn), the EC50 was over 16 µM.
On the same count and under the same terms, then `CCOC(=O)c1sc2cc(Oc3ccccc3)ccc2c1C`, with over 100 µM; and `CCNC(=O)c1sc2cc(Oc3ccnc(C(=O)NC)c3)ccc2c1C`, with over 100 µM.

The next data set has as its system rhinovirus A21. In words: Antiviral activity against Human rhinovirus A21 infected in human H1HeLa cells assessed as protection against virus induced cytopathic effect after 3 days by MTT assay. The settings on record: Rhinovirus A, H1-HeLa, 72 h. The data set is classed as functional, cell-based. In outline: (§1)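 CPE-reduction assay in H1HeLa cells plated 2 d before. Equal volumes of virus and compound were added and held at 33 °C for 3 d under CO2. Supernatant was removed, then MTT was added for 1 h at 37 °C. Formazan was dissolved and read at 540 nm against a 690 nm reference. Survival was scaled between uninfected untreated wells (100%) and virus-only wells (0%); mean ± SD, three experiments.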
For `CCOC(=O)c1sc2cc(OC)ccc2c1C`, the EC50 is over 100 µM.
Still for that read-out and setting: then `COc1ccc(OCc2ccc(COc3c(Cl)cccc3Cl)cc2)c(Cl)c1`, with 2 µM.
The same measure, in the same setting: then `CNC(=O)c1cc(Oc2ccc3c(C)c(C(=O)N(C)C)sc3c2)ccn1`, with over 42.5 µM.
On to `CNC(=O)c1cc(Oc2ccc3c(C)c(C(=O)O)sc3c2)ccn1`, for which the 50% effective concentration (EC50) is over 100 µM.
Turning to `CCOC(=O)c1sc2cc(O)ccc2c1C`, the EC50 was over 82 µM.
Same read-out and setting: then `CCOC(=O)c1sc2cc(Oc3ccnc(C(=O)OC)c3)ccc2c1C`, with over 24.9 µM.
In the case of `CNC(=O)c1cc(Oc2ccc3c(C)c(C(=O)OC(C)C)[nH]c3c2)ccn1`, the EC50 was found to be 2.5 µM.
The same measure, in the same setting: then `CNC(=O)c1cc(Oc2ccc3ccc(C(=O)Oc4ccccc4)cc3c2)ccn1`, with over 100 µM; and `CCC(C)OC(=O)c1ccc2ccc(Oc3ccnc(C(=O)NC)c3)cc2c1` (stereo not drawn), with 0.41 µM; and `CCOC(=O)c1sc2cc(Oc3ccccc3)ccc2c1C`, with 1 µM.
Still for that read-out and setting: as for `CCNC(=O)c1sc2cc(Oc3ccnc(C(=O)NC)c3)ccc2c1C`, the figure is over 100 µM.

System in the next data set: not listed separately
In words: Cytotoxicity against human H1HeLa cells assessed as decrease in cell viability after 3 days by MTT assay.
Settings: not given
The data set is classed as cell-based, H1-HeLa. In general terms: Tetrazolium assays rely on reduction of a dye to a coloured formazan, in cell work by metabolically active cells.
For orientation: CC50 means the concentration at which the toxic effect on the cells reaches its halfway point. In the case of `CCOC(=O)c1sc2cc(OC)ccc2c1C`, the CC50 at 72 h was over 100 µM.
On the same count and under the same terms, then `COc1ccc(OCc2ccc(COc3c(Cl)cccc3Cl)cc2)c(Cl)c1`, with over 100 µM; and `CNC(=O)c1cc(Oc2ccc3c(C)c(C(=O)N(C)C)sc3c2)ccn1`, with 42.5 µM.
The same measure, in the same setting: then `CNC(=O)c1cc(Oc2ccc3c(C)c(C(=O)O)sc3c2)ccn1`, with over 100 µM; and `CCOC(=O)c1sc2cc(O)ccc2c1C`, with 82 µM; and `CCOC(=O)c1sc2cc(Oc3ccnc(C(=O)OC)c3)ccc2c1C`, with 24.9 µM.
On the same count and under the same terms, then `CNC(=O)c1cc(Oc2ccc3c(C)c(C(=O)OC(C)C)[nH]c3c2)ccn1`, with 14.6 µM; and `CNC(=O)c1cc(Oc2ccc3ccc(C(=O)Oc4ccccc4)cc3c2)ccn1`, with over 100 µM; and `CCC(C)OC(=O)c1ccc2ccc(Oc3ccnc(C(=O)NC)c3)cc2c1` (stereo not drawn), with 16 µM.
As for `CCOC(=O)c1sc2cc(Oc3ccccc3)ccc2c1C`, the 50% cytotoxic concentration (CC50) at 72 h was over 100 µM.
Same read-out and setting: then `CCNC(=O)c1sc2cc(Oc3ccnc(C(=O)NC)c3)ccc2c1C`, with over 100 µM.

System in another data set: not listed separately
Kind of data set: Antiviral activity against Human rhinovirus A71 infected in human H1HeLa cells assessed as protection against virus induced cytopathic effect after 3 days by MTT assay. Type of data set: functional, cell-based. The settings on record: Rhinovirus A, H1-HeLa, 72 h. The procedure, abridged:
as §1
For the molecule `CCOC(=O)c1sc2cc(OC)ccc2c1C`, the EC50 came out at 3.8 µM.
On the same count and under the same terms, as for `COc1ccc(OCc2ccc(COc3c(Cl)cccc3Cl)cc2)c(Cl)c1`, the figure is 0.25 µM; as for `CNC(=O)c1cc(Oc2ccc3c(C)c(C(=O)N(C)C)sc3c2)ccn1`, over 42.5 µM.
Still for that read-out and setting: then `CNC(=O)c1cc(Oc2ccc3c(C)c(C(=O)O)sc3c2)ccn1`, with over 100 µM; and `CCOC(=O)c1sc2cc(O)ccc2c1C`, with over 82 µM; and `CCOC(=O)c1sc2cc(Oc3ccnc(C(=O)OC)c3)ccc2c1C`, with 15 µM.
Still for that read-out and setting: as for `CNC(=O)c1cc(Oc2ccc3c(C)c(C(=O)OC(C)C)[nH]c3c2)ccn1`, the figure is 1.9 µM; as for `CNC(=O)c1cc(Oc2ccc3ccc(C(=O)Oc4ccccc4)cc3c2)ccn1`, 8.27 µM; as for `CCC(C)OC(=O)c1ccc2ccc(Oc3ccnc(C(=O)NC)c3)cc2c1` (stereo not drawn), 0.013 µM.
`CCOC(=O)c1sc2cc(Oc3ccccc3)ccc2c1C`: the concentration for a half-maximal effect (EC50) was found to be 1.7 µM.
Still for that read-out and setting: as for `CCNC(=O)c1sc2cc(Oc3ccnc(C(=O)NC)c3)ccc2c1C`, the figure is over 100 µM.

System in a further data set: not listed separately
In words: Selectivity index, ratio of CC50 for human H1HeLa cells to EC50 for Human rhinovirus A21 infected in human H1HeLa cells. Type of data set: toxicity, cell-based. The settings on record: read-out: Ratio CC50/EC50. In outline: (§2)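 H1HeLa cells plated 2 d ahead; virus plus compound (equal volumes) incubated 33 °C, 3 d, CO2. MTT 1 h at 37 °C, A540/A690. Survival scaled between uninfected untreated (100%) and virus-only (0%) wells to give EC50. CC50 = 50% cell death by MTT in H1HeLa. SI = CC50/EC50; at least three independent experiments.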
In the case of `COc1ccc(OCc2ccc(COc3c(Cl)cccc3Cl)cc2)c(Cl)c1`, the selectivity ratio was over 50.
For `CNC(=O)c1cc(Oc2ccc3c(C)c(C(=O)OC(C)C)[nH]c3c2)ccn1`, the selectivity ratio amounted to 5.8.
Consider `CCC(C)OC(=O)c1ccc2ccc(Oc3ccnc(C(=O)NC)c3)cc2c1` (stereo not drawn), for which the selectivity ratio is 39.
On to `CCOC(=O)c1sc2cc(Oc3ccccc3)ccc2c1C`, for which the selectivity ratio is over 100.

System in another data set: not listed separately
Kind of data set: Selectivity index, ratio of CC50 for human H1HeLa cells to EC50 for Human rhinovirus A71 infected in human H1HeLa cells. The data set is classed as toxicity, cell-based. The note with it: read-out: Ratio CC50/EC50. In outline: as §2
With `CCOC(=O)c1sc2cc(OC)ccc2c1C`, the selectivity ratio is over 26.
Same read-out and setting: as for `COc1ccc(OCc2ccc(COc3c(Cl)cccc3Cl)cc2)c(Cl)c1`, the figure is over 400.
Regarding `CCOC(=O)c1sc2cc(Oc3ccnc(C(=O)OC)c3)ccc2c1C`, the selectivity ratio was determined as 1.7.
The same measure, in the same setting: as for `CNC(=O)c1cc(Oc2ccc3c(C)c(C(=O)OC(C)C)[nH]c3c2)ccn1`, the figure is 7.7; as for `CNC(=O)c1cc(Oc2ccc3ccc(C(=O)Oc4ccccc4)cc3c2)ccn1`, over 12.
The same measure, in the same setting: as for `CCC(C)OC(=O)c1ccc2ccc(Oc3ccnc(C(=O)NC)c3)cc2c1` (stereo not drawn), the figure is 1200.
Regarding `CCOC(=O)c1sc2cc(Oc3ccccc3)ccc2c1C`, the selectivity ratio was over 59.

The subject of another data set is Poliovirus 3. Kind of data set: Antiviral activity against Human poliovirus 3 infected in human HeLa cells assessed as protection against virus induced cytopathic effect after 2 days by MTT assay. The note with it: Enterovirus C, 48 h. The data set is classed as functional, cell-based. The procedure, abridged:
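HeLa cells; MTT-based CPE reduction. Virus and compound added in equal volumes, incubated 37 °C for 2 d in CO2. Supernatant removed, MTT 1 h at 37 °C, formazan dissolved, absorbance 540 nm (690 nm reference). Uninfected untreated wells = 100% survival, virus-only = 0%. EC50 = 50% inhibition; means ± SD, three experiments.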
Regarding `CCOC(=O)c1sc2cc(OC)ccc2c1C`, the EC50 was 1.8 µM.
Still for that read-out and setting: then `COc1ccc(OCc2ccc(COc3c(Cl)cccc3Cl)cc2)c(Cl)c1`, with 0.08 µM; and `CNC(=O)c1cc(Oc2ccc3c(C)c(C(=O)N(C)C)sc3c2)ccn1`, with over 44.4 µM.
Regarding `CNC(=O)c1cc(Oc2ccc3c(C)c(C(=O)O)sc3c2)ccn1`, the EC50 is over 100 µM.
On the same count and under the same terms, as for `CCOC(=O)c1sc2cc(O)ccc2c1C`, the figure is 9.4 µM; as for `CCOC(=O)c1sc2cc(Oc3ccnc(C(=O)OC)c3)ccc2c1C`, over 26.2 µM; as for `CNC(=O)c1cc(Oc2ccc3c(C)c(C(=O)OC(C)C)[nH]c3c2)ccn1`, 0.072 µM.
`CNC(=O)c1cc(Oc2ccc3ccc(C(=O)Oc4ccccc4)cc3c2)ccn1`: the EC50 was 60.1 µM.
The same measure, in the same setting: then `CCC(C)OC(=O)c1ccc2ccc(Oc3ccnc(C(=O)NC)c3)cc2c1` (stereo not drawn), with 0.35 µM.
Regarding `CCOC(=O)c1sc2cc(Oc3ccccc3)ccc2c1C`, the EC50 was over 47.6 µM.
Still for that read-out and setting: then `CCNC(=O)c1sc2cc(Oc3ccnc(C(=O)NC)c3)ccc2c1C`, with over 100 µM.

System in another data set: not listed separately
In words: Cytotoxicity aganist human HeLa cells assessed as decrease in cell viability after 2 days by MTT assay. The data set is classed as cell-based.
Settings: not given
As for `CCOC(=O)c1sc2cc(OC)ccc2c1C`, the CC50 at 48 h is over 100 µM.
Still for that read-out and setting: as for `COc1ccc(OCc2ccc(COc3c(Cl)cccc3Cl)cc2)c(Cl)c1`, the figure is 16 µM; as for `CNC(=O)c1cc(Oc2ccc3c(C)c(C(=O)N(C)C)sc3c2)ccn1`, 44.4 µM; as for `CNC(=O)c1cc(Oc2ccc3c(C)c(C(=O)O)sc3c2)ccn1`, over 100 µM.
Same read-out and setting: as for `CCOC(=O)c1sc2cc(O)ccc2c1C`, the figure is 46.6 µM; as for `CCOC(=O)c1sc2cc(Oc3ccnc(C(=O)OC)c3)ccc2c1C`, 26.2 µM; as for `CNC(=O)c1cc(Oc2ccc3c(C)c(C(=O)OC(C)C)[nH]c3c2)ccn1`, 8.4 µM.
The same measure, in the same setting: as for `CNC(=O)c1cc(Oc2ccc3ccc(C(=O)Oc4ccccc4)cc3c2)ccn1`, the figure is over 100 µM; as for `CCC(C)OC(=O)c1ccc2ccc(Oc3ccnc(C(=O)NC)c3)cc2c1` (stereo not drawn), 9 µM.
For `CCOC(=O)c1sc2cc(Oc3ccccc3)ccc2c1C`, the cytotoxic concentration (CC50) at 48 h stood at 47.6 µM.
Same read-out and setting: as for `CCNC(=O)c1sc2cc(Oc3ccnc(C(=O)NC)c3)ccc2c1C`, the figure is over 100 µM.

System in a further data set: not listed separately
In words: Selectivity index, ratio of CC50 for human HeLa cells to EC50 for human poliovirus 3 infected in human HeLa cells. Type of data set: toxicity, cell-based. The settings on record: read-out: Ratio CC50/EC50. The procedure, abridged:
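SI = CC50/EC50 in HeLa cells. CC50 = 50% cell death by MTT. EC50 = 50% inhibition of PV3 CPE by MTT after 2 d at 37 °C, survival scaled to uninfected (100%) and virus-only (0%) wells. At least three independent experiments.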
Turning to `CCOC(=O)c1sc2cc(OC)ccc2c1C`, the selectivity ratio was over 56.
The same measure, in the same setting: as for `COc1ccc(OCc2ccc(COc3c(Cl)cccc3Cl)cc2)c(Cl)c1`, the figure is 200.
Still for that read-out and setting: as for `CCOC(=O)c1sc2cc(O)ccc2c1C`, the figure is 5; as for `CNC(=O)c1cc(Oc2ccc3c(C)c(C(=O)OC(C)C)[nH]c3c2)ccn1`, 120.
Still for that read-out and setting: as for `CNC(=O)c1cc(Oc2ccc3ccc(C(=O)Oc4ccccc4)cc3c2)ccn1`, the figure is over 1.7; as for `CCC(C)OC(=O)c1ccc2ccc(Oc3ccnc(C(=O)NC)c3)cc2c1` (stereo not drawn), 26.

These data come from ChEMBL document CHEMBL4011621, “A Novel Series of Highly Potent Small Molecule Inhibitors of Rhinovirus Replication” (J Med Chem, 2017).
